What was measured:
[1] = system: CAKI-1; assay: Growth inhibition of human Caki1 cells after 48 hrs by SRB assay; format: functional; details: CAKI-1, 48 h
In short: (§1)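 NCI 60-cell-line screen. Cells grown in RPMI1640 with 5% fetal calf serum and 2 mM L-glutamine, with inoculum density set by cell line. Preincubated 24 h, then given compound in DMSO at 10^-4 to 10^-8 M (five 10-fold steps) for 48 h continuous exposure. Growth measured by SRB protein assay. GI50, TGI and LC50 reported as –log molar.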

[2] = system: 786-0; assay: Growth inhibition of human 786-0 cells after 48 hrs by SRB assay; format: functional; details: 786-0, 48 h; in short: as §1
[3] = system: K562; assay: Growth inhibition of human K562 cells after 48 hrs by SRB assay; format: functional; details: K562, 48 h; in short: as §1
[4] = system: HL-60(TB); assay: Growth inhibition of human HL-60(TB) cells after 48 hrs by SRB assay; format: functional; details: HL-60, 48 h
In short: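 NCI 60-cell-line screen: cells grown in RPMI1640 with 5% fetal calf serum and 2 mM L-glutamine, preincubated 24 h, then exposed to compound in DMSO at five concentrations (10^-4 to 10^-8 M) for 48 h continuous exposure. Growth estimated by sulforhodamine B protein assay; reported as pGI50 (-log molar concentration inhibiting net cell growth by 50%).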

[5] = system: SF-295; assay: Growth inhibition of human SF295 cells after 48 hrs by SRB assay; format: functional; details: SF-295, 48 h; in short: as §1
[6] = system: IGROV-1; assay: Growth inhibition of human IGROV1 cells after 48 hrs by SRB assay; format: functional; details: IGROV-1, 48 h; in short: as §1
[7] = system: SK-OV-3; assay: Growth inhibition of human SKOV3 cells after 48 hrs by SRB assay; format: functional; details: SK-OV-3, 48 h; in short: as §1
[8] = system: T47D; assay: Growth inhibition of human T47D cells after 48 hrs by SRB assay; format: functional; in short: as §1
[9] = system: M14; assay: Growth inhibition of human M14 cells after 48 hrs by SRB assay; format: functional; details: M14, 48 h; in short: as §1
[10] = system: HCT-15; assay: Growth inhibition of human HCT15 cells after 48 hrs by SRB assay; format: functional; details: HCT-15, 48 h; in short: as §1
[11] = system: NCI-H460; assay: Growth inhibition of human NCI-H460 cells after 48 hrs by SRB assay; format: functional; details: NCI-H460, 48 h; in short: as §1
[12] = system: OVCAR-4; assay: Growth inhibition of human OVCAR4 cells after 48 hrs by SRB assay; format: functional; details: OVCAR-4, 48 h; in short: as §1
[13] = system: HT-29; assay: Growth inhibition of human HT-29 cells after 48 hrs by SRB assay; format: functional; details: HT-29, 48 h; in short: as §1
[14] = system: NCI-H322M; assay: Growth inhibition of human NCI-H322M cells after 48 hrs by SRB assay; format: functional; in short: as §1
[15] = system: SW-620; assay: Growth inhibition of human SW620 cells after 48 hrs by SRB assay; format: functional; details: SW-620, 48 h; in short: as §1
[16] = system: MDA-MB-435; assay: Growth inhibition of human MDA-MB-435 cells after 48 hrs by SRB assay; format: functional; details: MDA-MB-435, 48 h; in short: as §1
[17] = system: HOP-62; assay: Growth inhibition of human HOP62 cells after 48 hrs by SRB assay; format: functional; details: HOP-62, 48 h; in short: as §1
[18] = system: SK-MEL-5; assay: Growth inhibition of human SK-MEL-5 cells after 48 hrs by SRB assay; format: functional; details: SK-MEL-5, 48 h; in short: as §1
[19] = system: SF-539; assay: Growth inhibition of human SF539 cells after 48 hrs by SRB assay; format: functional; details: SF-539, 48 h; in short: as §1
[20] = system: SK-MEL-28; assay: Growth inhibition of human SK-MEL-28 cells after 48 hrs by SRB assay; format: functional; details: SK-MEL-28, 48 h; in short: as §1
[21] = system: SR; assay: Growth inhibition of human SR cells after 48 hrs by SRB assay; format: functional; in short: as §1
[22] = system: UACC-62; assay: Growth inhibition of human UACC62 cells after 48 hrs by SRB assay; format: functional; details: UACC-62, 48 h; in short: as §1
[23] = system: EKVX; assay: Growth inhibition of human EKVX cells after 48 hrs by SRB assay; format: functional; in short: as §1
[24] = Growth inhibition of human Hs 578T cells after 48 hrs by SRB assay; format: functional; in short: as §1
[25] = system: HCC 2998; assay: Growth inhibition of human HCC2998 cells after 48 hrs by SRB assay; format: functional; details: HCC 2998, 48 h; in short: as §1
[26] = system: NCI/ADR-RES; assay: Growth inhibition of human NCI/ADR-RES cells after 48 hrs by SRB assay; format: functional; in short: as §1
[27] = system: U-251; assay: Growth inhibition of human U251 cells after 48 hrs by SRB assay; format: functional; details: U-251, 48 h; in short: as §1
[28] = system: NCI-H460; assay: Cytotoxicity against human NCI-H460 cells after 72 hrs by SRB assay; format: functional, cell-based; details: NCI-H460, 72 h
In short: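 NCI-H460 (ATCC) cells seeded in 96-well plates in growth medium. Scalar drug concentrations added 24 h after plating, then 72 h exposure. Surviving cells stained with sulforhodamine B, OD read at 570 nm. IC50 (50% growth inhibition) fitted from dose–response curves. Mean ± SE of at least three independent experiments.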

[29] = system: UO-31; assay: Growth inhibition of human UO31 cells after 48 hrs by SRB assay; format: functional; details: UO-31, 48 h; in short: as §1
[30] = system: SNB-75; assay: Growth inhibition of human SNB75 cells after 48 hrs by SRB assay; format: functional; details: SNB-75, 48 h; in short: as §1
[31] = system: OVCAR-8; assay: Growth inhibition of human OVCAR8 cells after 48 hrs by SRB assay; format: functional; details: OVCAR-8, 48 h; in short: as §1
[32] = system: Malme-3M; assay: Growth inhibition of human MALME-3M cells after 48 hrs by SRB assay; format: functional; in short: as §1
[33] = system: HCT-116; assay: Growth inhibition of human HCT116 cells after 48 hrs by SRB assay; format: functional; details: HCT-116, 48 h; in short: as §1
[34] = system: SF-268; assay: Growth inhibition of human SF268 cells after 48 hrs by SRB assay; format: functional; details: SF-268, 48 h; in short: as §1
[35] = system: DU-145; assay: Growth inhibition of human DU145 cells after 48 hrs by SRB assay; format: functional; details: DU-145, 48 h; in short: as §1

Structure (SMILES): COc1cc(C2CC(c3cccc(O)c3)=NN2C(C)=O)cc(OC)c1OC (configuration not stated)
- GI50 [1]: 2.51 µM
- TGI ([1]; read-out: pTGI (converted)): > 100 µM
- GI50 [2]: 1.26 µM
- TGI ([2]; read-out: pTGI (converted)): 3.98 µM
- GI50 [3]: 0.631 µM
- TGI ([3]; read-out: pTGI (converted)): 63.1 µM
- GI50 [4]: 1.58 µM
- TGI ([4]; read-out: pTGI (converted)): 5.01 µM
- GI50 [5]: 0.316 µM
- TGI ([5]; read-out: pTGI (converted)): 5.01 µM
- GI50 [6]: 3.98 µM
- TGI ([6]; read-out: pTGI (converted)): > 100 µM
- GI50 [7]: 2.51 µM
- TGI ([7]; read-out: pTGI (converted)): > 100 µM
- GI50 [8]: 3.16 µM
- TGI ([8]; read-out: pTGI (converted)): > 100 µM
- GI50 [9]: 0.794 µM
- TGI ([9]; read-out: pTGI (converted)): > 100 µM
- GI50 [10]: 0.794 µM
- TGI ([10]; read-out: pTGI (converted)): > 100 µM
- GI50 [11]: 2 µM
- TGI ([11]; read-out: pTGI (converted)): 10 µM
- GI50 [12]: 6.31 µM
- TGI ([12]; read-out: pTGI (converted)): > 100 µM
- GI50 [13]: 3.16 µM
- TGI ([13]; read-out: pTGI (converted)): > 100 µM
- GI50 [14]: 3.98 µM
- TGI ([14]; read-out: pTGI (converted)): > 100 µM
- GI50 [15]: 0.794 µM
- TGI ([15]; read-out: pTGI (converted)): > 100 µM
- GI50 [16]: 0.251 µM
- TGI ([16]; read-out: pTGI (converted)): 0.794 µM
- GI50 [17]: 0.126 µM
- TGI ([17]; read-out: pTGI (converted)): 2 µM
- GI50 [18]: 0.631 µM
- TGI ([18]; read-out: pTGI (converted)): 5.01 µM
- GI50 [19]: 2 µM
- TGI ([19]; read-out: pTGI (converted)): 6.31 µM
- GI50 [20]: 5.01 µM
- TGI ([20]; read-out: pTGI (converted)): > 100 µM
- GI50 [21]: 0.1 µM
- TGI ([21]; read-out: pTGI (converted)): > 100 µM
- GI50 [22]: 2.51 µM
- TGI ([22]; read-out: pTGI (converted)): > 100 µM
- GI50 [23]: 6.31 µM
- TGI ([23]; read-out: pTGI (converted)): > 100 µM
- GI50 [24]: 0.794 µM
- TGI ([24]; read-out: pTGI (converted)): 7.94 µM
- GI50 [25]: 2 µM
- TGI ([25]; read-out: pTGI (converted)): 15.8 µM
- GI50 [26]: 1.26 µM
- TGI ([26]; read-out: pTGI (converted)): 3.98 µM
- GI50 [27]: 2.51 µM
- TGI ([27]; read-out: pTGI (converted)): > 100 µM
- IC50 [28]: 2.3 µM
- GI50 [29]: 10 µM
- TGI ([29]; read-out: pTGI (converted)): > 100 µM
- GI50 [30]: 0.398 µM
- GI50 [31]: 5.01 µM
- TGI ([31]; read-out: pTGI (converted)): > 100 µM
- GI50 [32]: 2.51 µM
- TGI ([32]; read-out: pTGI (converted)): > 100 µM
- GI50 [33]: 2.51 µM
- TGI ([33]; read-out: pTGI (converted)): > 100 µM
- GI50 [34]: 7.94 µM
- TGI ([34]; read-out: pTGI (converted)): > 100 µM
- GI50 [35]: 3.16 µM

— ChEMBL document CHEMBL1221342, “Synthesis and in vitro antitumor activity of new 4,5-dihydropyrazole derivatives” (Bioorg Med Chem, 2010)
